The record followed here is ChEMBL document CHEMBL5137075, “Discovery of a First-in-Class Degrader for Nuclear Receptor Binding SET Domain Protein 2 (NSD2) and Ikaros/Aiolos” (J Med Chem, 2022).

pKd: −log10 of the molar value. Calls of active or inactive are those of the source. The rule behind the calls is not given here. Bounds are passed on as bounds.

Data set [1] addresses T1, Histone-lysine N-methyltransferase NSD2 (Homo sapiens, UniProt O96028).
T1 sequence (O96028 whole entry): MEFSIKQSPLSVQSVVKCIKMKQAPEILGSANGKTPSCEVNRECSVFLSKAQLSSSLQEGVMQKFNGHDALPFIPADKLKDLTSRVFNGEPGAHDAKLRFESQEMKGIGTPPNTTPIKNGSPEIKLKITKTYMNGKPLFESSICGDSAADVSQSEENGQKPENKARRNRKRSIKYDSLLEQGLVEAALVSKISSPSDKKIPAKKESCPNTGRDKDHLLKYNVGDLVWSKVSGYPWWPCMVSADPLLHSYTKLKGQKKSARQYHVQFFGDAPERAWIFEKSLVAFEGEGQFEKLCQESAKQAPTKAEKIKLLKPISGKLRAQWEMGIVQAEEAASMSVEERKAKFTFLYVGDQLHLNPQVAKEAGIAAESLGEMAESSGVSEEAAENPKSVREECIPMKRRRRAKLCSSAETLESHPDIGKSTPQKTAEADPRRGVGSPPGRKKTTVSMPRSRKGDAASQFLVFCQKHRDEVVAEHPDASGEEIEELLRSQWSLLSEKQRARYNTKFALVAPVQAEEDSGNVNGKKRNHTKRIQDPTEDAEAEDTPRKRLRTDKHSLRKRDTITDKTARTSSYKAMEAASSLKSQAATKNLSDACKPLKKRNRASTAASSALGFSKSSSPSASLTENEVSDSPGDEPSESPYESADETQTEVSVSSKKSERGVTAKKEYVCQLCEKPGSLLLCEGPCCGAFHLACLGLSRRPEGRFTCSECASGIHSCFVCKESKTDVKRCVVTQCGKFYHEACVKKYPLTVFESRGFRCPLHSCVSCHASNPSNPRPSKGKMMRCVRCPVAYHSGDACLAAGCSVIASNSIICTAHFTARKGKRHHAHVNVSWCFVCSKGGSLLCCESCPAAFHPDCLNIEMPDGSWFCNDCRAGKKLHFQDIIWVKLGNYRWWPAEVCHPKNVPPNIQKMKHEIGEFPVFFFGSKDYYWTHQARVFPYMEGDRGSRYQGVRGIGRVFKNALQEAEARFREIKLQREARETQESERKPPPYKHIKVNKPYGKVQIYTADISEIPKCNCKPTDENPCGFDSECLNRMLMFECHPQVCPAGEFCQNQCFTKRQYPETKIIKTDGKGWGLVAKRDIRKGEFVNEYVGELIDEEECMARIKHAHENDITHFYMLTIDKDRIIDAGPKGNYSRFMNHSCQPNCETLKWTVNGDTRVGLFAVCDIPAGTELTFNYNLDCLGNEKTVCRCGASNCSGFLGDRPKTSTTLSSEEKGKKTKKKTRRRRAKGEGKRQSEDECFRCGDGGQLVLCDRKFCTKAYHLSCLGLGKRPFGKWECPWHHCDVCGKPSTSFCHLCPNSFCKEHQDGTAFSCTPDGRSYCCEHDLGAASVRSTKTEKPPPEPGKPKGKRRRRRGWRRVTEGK
Nature of the data set: Binding affinity to N-terminal GST-tagged human NSD2 PWWP1 domain (208 to 369 residues) expressed in Escherichia coli […] (DE3) cells assessed as dissociation constant by isothermal titration calorimetry assay.

Data set [2] deals with T2, Protein cereblon/Zinc finger protein Aiolos (Homo sapiens) (UniProt Q96SW2+Q9UKT9). Briefly: Protac activity at CRBN/IKZF3 in human NCI-H929 cells assessed as induction of IKZF3 degradation at 2.5 uM incubated for 72 hrs by Western blot analysis. The class given is cell-based. A digest of the protocol:
(§1)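 KMS11 or H929 myeloma cells were treated with DMSO or 2.5 μM for 72 h. IKZF1 and IKZF3 were measured by Western blot with GAPDH as loading control, representative of two independent experiments.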
A general note: A western blot detects proteins with antibodies after separation by electrophoresis.

The target in data set [3] is T3, Cereblon/Ikaros (Homo sapiens) (UniProt Q96SW2+Q13422). Briefly: Protac activity at CRBN/IKZF1 in human NCI-H929 cells assessed as induction of IKZF1 degradation at 2.5 uM incubated for 72 hrs by Western blot analysis. The data set is classed as cell-based. A digest of the protocol: as §1
For data set [4], the target named is T3, Cereblon/Ikaros (Homo sapiens). Nature of the data set: Protac activity at CRBN/IKZF1 in human KMS-11 cells assessed as induction of IKZF1 degradation at 2.5 uM incubated for 72 hrs by Western blot analysis. The data set is classed as cell-based. The gist of the method: as §1
Data set [5] deals with T2, Protein cereblon/Zinc finger protein Aiolos (Homo sapiens). Briefly: Protac activity at CRBN/IKZF3 in human KMS-11 cells assessed as induction of IKZF3 degradation at 2.5 uM incubated for 72 hrs by Western blot analysis. The class given is cell-based. A digest of the protocol: as §1
The target of data set [6] is T4, Protein cereblon/Histone-lysine N-methyltransferase NSD2 (Homo sapiens, UniProt O96028+Q96SW2). Briefly: Protac activity at CRBN E3 ligase/ NSD2 PWWP1 domain (208 to 369 residues) in HEK293FT cells assessed as induction of NSD2 degradation by measuring maximal efficacy at 0.5 to 10 uM incubated for 48 hrs by Western blot analysis relative to control. The class given is cell-based. The conditions noted are these: dose 0.5-10 µM. A digest of the protocol:
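293FT cells were exposed to 0.5–10 μM for 48 h. NSD2 was immunoblotted with GAPDH as loading control and band intensity quantified by densitometry to derive DC50 and Dmax. Results are mean ± SD of two independent experiments.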

Data set [7] is described as follows: Drug concentration in Swiss albino mouse plasma at 50 mg/kg, ip measured after 8 hrs by LC-MS/MS analysis. The data set is classed as ADME, organism-based. The gist of the method: (§2)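 Three male Swiss albino mice received a single 50 mg/kg intraperitoneal dose as a solution in 5% NMP/45% propylene glycol/50% PEG-400 (v/v). Blood was drawn at 0.5, 2 and 8 h and plasma stored at −70 °C. Plasma levels were measured by LC–MS/MS (LLOQ 5.14 ng/mL), reported as mean ± SD of three mice; mice were watched for clinical signs.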

In data set [8] the target is T2, Protein cereblon/Zinc finger protein Aiolos (Homo sapiens). Nature of the data set: Protac activity at CRBN/IKZF3 in wild type HEK293FT cells assessed as induction of IKZF3 degradation at 0.5 to 10 uM incubated for 48 hrs by Western blot analysis. To be noted: dose 0.5-10 µM. The data set is classed as cell-based. The gist of the method:
(§3)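 Wild-type 293FT cells, alongside a CRISPR-Cas9 CRBN-knockout 293FT line, were treated across a concentration range for 48 h. NSD2, IKZF3 and CRBN were immunoblotted with GAPDH as loading control, representative of at least two independent experiments.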

In the next data set the test system is NCI-H929. Briefly: Antiproliferative activity against human NCI-H929 cells assessed as inhibition of cell growth at 2.5 uM incubated for 8 days by automated TC10 cell counter based analysis. The class given is functional. The conditions noted are these: time 8.0 day. A digest of the protocol:
(§4)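 KMS11 or H929 cells (RPMI 1640, 10% FBS) seeded at 0.5 million per well in triplicate, treated with 2.5 μM or DMSO for 8 days. Compound-containing medium replaced every 2 days; cells diluted periodically to stay below 1 × 10^6/mL. Viability given relative to DMSO control as mean ± SD (n = 3).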

A short description of data set [9]: Toxicity in Swiss albino mouse assessed as clinical signs of toxicity at 50 mg/kg, ip administered for 8 hrs. The class given is organism-based. The conditions noted are these: in vivo. A digest of the protocol: as §2
Data set [10] is described as follows: Tmax in Swiss albino mouse at 50 mg/kg, ip by LC-MS/MS analysis. The data set is classed as ADME, organism-based. To be noted: in vivo. The gist of the method: as §2
Data set [11] addresses T4, Protein cereblon/Histone-lysine N-methyltransferase NSD2. Briefly: Protac activity at CRBN E3 ligase/ NSD2 PWWP1 domain (208 to 369 residues) in HEK293FT cells assessed as induction of NSD2 degradation incubated for 48 hrs by Western blot analysis. The data set is classed as cell-based. The gist of the method:
(§5)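 293FT cells (DMEM, 10% FBS) were treated with DMSO or compound at the indicated concentrations for 48 h. NSD2 was detected by Western blot of NP-40 lysates with GAPDH as loading control. Blots are representative of at least two independent experiments.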

The nature of data set [12]: Cmax in Swiss albino mouse at 50 mg/kg, ip by LC-MS/MS analysis. The class given is ADME, organism-based. The arrangement: dose 50 mg/kg, route ip. The conditions noted are these: in vivo. A digest of the protocol: as §2
The target of data set [13] is T4, Protein cereblon/Histone-lysine N-methyltransferase NSD2. Briefly: Protac activity at CRBN E3 ligase/ NSD2 PWWP1 domain (208 to 369 residues) in HEK293FT cells assessed as induction of NSD2 degradation at 2.5 to 10 uM incubated for 48 hrs by Western blot analysis. The class given is cell-based. To be noted: dose 2.5-10 µM. A digest of the protocol: as §5
Another data set deals with KMS-11. Nature of the data set: Antiproliferative activity against human KMS-11 cells assessed as inhibition of cell growth at 2.5 uM incubated for 8 days by automated TC10 cell counter based analysis. The data set is classed as functional. To be noted: time 8.0 day. A digest of the protocol:
as §4

Data set [14] has as its target T4, Protein cereblon/Histone-lysine N-methyltransferase NSD2. Briefly: Protac activity at CRBN/NSD2 PWWP1 domain (208 to 369 residues) in wild type HEK293FT cells assessed as induction of NSD2 degradation at 0.5 to 10 uM incubated for 48 hrs by Western blot analysis. The class given is cell-based. To be noted: dose 0.5-10 µM. The gist of the method: as §3
Data set [15] shares this target. Nature of the data set: Protac activity at CRBN E3 ligase/ NSD2 PWWP1 domain (208 to 369 residues) in HEK293FT cells assessed as induction of NSD2 degradation 5 uM by Western blot analysis. The class given is cell-based. The conditions noted are these: time 0-72 hrs, TDE = time-dependent effect. The gist of the method: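 293FT cells were treated at 5 μM for 0, 12, 24, 36, 48 or 72 h. Lysates were made in 50 mM Tris-HCl pH 8.0, 150 mM NaCl, 1% NP-40, and NSD2 was immunoblotted with GAPDH as loading control.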

The target of data set [16] is von Hippel-Lindau disease tumor suppressor/Histone-lysine N-methyltransferase NSD2 (Homo sapiens) (UniProt O96028+P40337). Nature of the data set: Protac activity at VHL E3 ligase/ NSD2 PWWP1 domain (208 to 369 residues) in HEK293FT cells assessed as induction of NSD2 degradation at 2.5 to 10 uM incubated for 48 hrs by Western blot analysis. The class given is cell-based. To be noted: dose 2.5-10 µM. The gist of the method:
as §5

Usually pKd stands for −log10 of the Kd, conventionally taken in molar units. `CN1C(=O)CCC(N2C(=O)c3cccc(NCC(=O)NCCCOc4ccc(NC(=O)c5ccc(CN(C(=O)c6ccc7c(c6)OCC(=O)N7)C6CC6)cc5)nc4)c3C2=O)C1=O` (stereo not drawn): the pKd in [1] is 6.05.
As for `CC(C)N(Cc1ccc(C(=O)Nc2ccc(OCCCNC(=O)CNc3cccc4c3C(=O)N(C3CCC(=O)NC3=O)C4=O)cn2)cc1)C(=O)c1ccc2c(c1)OCC(=O)N2` (stereo not drawn), the outcome in [2], in data set [3], in data set [4] and in data set [5] was Active.
As a reminder, the Emax is the size of the effect at its maximum, as opposed to the concentration needed. What is called Tmax is the time at which the peak concentration occurs. What is called DC50 is the concentration at which degradation of the target reaches its halfway point. For orientation: Cmax means the peak of the concentration-time curve. In the case of `O=C(CNc1cccc2c1C(=O)N(C1CCC(=O)NC1=O)C2=O)NCCCOc1ccc(NC(=O)c2ccc(CN(C(=O)c3ccc4c(c3)OCC(=O)N4)C3CC3)cc2)nc1` (stereo not drawn), the Emax in [6] was above 82%. In data set [7], the concentration at 8 h was 980 nM. Besides, the outcome in data set [8], in data set [2], in data set [3], in data set [13], in data set [4] and in data set [5] was Active. In addition, the outcome in [14] was Active. The inhibition entry with NCI-H929 and with KMS-11 was “Active” each time. The figures for the Activity result in data set [9] and in data set [15] were “Non-Toxic” and “Tde”, respectively. Besides, the Tmax in data set [10] was 30 min. Also, in data set [11], the DC50 is 5.2 µM. Moreover, the pKd in [1] is 5.96. For the same molecule, the highest level in [12] (Cmax) was 1350 nM.
Take `Cc1ncsc1-c1ccc(CNC(=O)[C@@H]2C[C@@H](O)CN2C(=O)[C@@H](NC(=O)CCOCCOCCNC(=O)c2ccc(NC(=O)c3ccc(CN(C(=O)c4ccc5c(c4)OCC(=O)N5)C4CC4)cc3)cc2)C(C)(C)C)cc1`: the result in data set [16] was Active.
